According to ChEMBL document CHEMBL4196061, “Novel topoisomerase I inhibitors. Syntheses and biological evaluation of phosphorus substituted quinoline derivates with antiproliferative activity” (Eur J Med Chem, 2018):

Legend:
[1] = system: A549; assay: Antiproliferative activity against human A549 cells after 48 hrs by CCK-8 assay; format: functional, cell-based; conditions: A549, 48 h
How it was run: (§1)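 Cells seeded at 2-4 x 10^3 per well and grown overnight in 0.1 mL medium with 10% FBS at 37 °C under 5% CO2. Drugs were added on day 2 and cells incubated 48 h. CCK-8 was then added for 2 h at 37 °C and absorbance read at 450 nm. IC50 values were reported.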

[2] = molecular target: T1, DNA topoisomerase 1 (Homo sapiens) (UniProt P11387); assay: (§2) Inhibition of recombinant human topoisomerase 1-mediated DNA relaxation expressed in Saccharomyces cerevisiae TopI null strain RS190 at 40 uM using negatively supercoiled pUC18 as substrate pretreated with enzyme for 15 mins followed by substrate addition measured after 3 mins by agarose gel electrophoresis
T1 sequence (whole entry): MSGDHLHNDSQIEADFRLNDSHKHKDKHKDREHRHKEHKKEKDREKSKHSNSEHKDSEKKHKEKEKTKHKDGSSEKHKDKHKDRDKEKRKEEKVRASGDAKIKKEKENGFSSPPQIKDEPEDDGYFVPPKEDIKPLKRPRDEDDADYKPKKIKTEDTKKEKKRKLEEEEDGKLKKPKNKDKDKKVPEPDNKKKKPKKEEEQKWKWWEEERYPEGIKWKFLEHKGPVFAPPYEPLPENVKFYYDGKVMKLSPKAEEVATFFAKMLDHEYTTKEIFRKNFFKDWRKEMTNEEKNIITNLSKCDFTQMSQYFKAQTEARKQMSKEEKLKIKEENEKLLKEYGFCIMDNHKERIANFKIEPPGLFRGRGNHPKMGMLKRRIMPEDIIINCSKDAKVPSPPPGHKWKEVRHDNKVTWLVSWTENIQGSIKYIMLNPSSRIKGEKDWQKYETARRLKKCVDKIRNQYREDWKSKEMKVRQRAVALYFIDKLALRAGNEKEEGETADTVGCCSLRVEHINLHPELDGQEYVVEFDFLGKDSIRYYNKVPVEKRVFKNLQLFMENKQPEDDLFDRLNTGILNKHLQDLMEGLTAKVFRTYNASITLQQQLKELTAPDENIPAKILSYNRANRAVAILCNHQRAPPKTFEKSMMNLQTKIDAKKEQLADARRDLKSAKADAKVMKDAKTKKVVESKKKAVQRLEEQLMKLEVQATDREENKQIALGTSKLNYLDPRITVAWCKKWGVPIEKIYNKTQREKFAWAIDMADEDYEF
How it was run: (§3)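 Human TopI was expressed from pHT143 (GAL promoter) in yeast RS190 and affinity-purified. Reactions used 110 ng/µL TopI and 0.5 µg supercoiled pUC18 in 20 µl buffer (20 mM Tris–HCl, 0.1 mM Na2EDTA, 10 mM MgCl2, 50 µg/mL acetylated BSA, 150 mM KCl, pH 7.5). Drug was mixed with enzyme before DNA was added, and reactions were stopped with SDS. Products were resolved on 1% agarose in TBE and stained with gel red.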

[3] = molecular target: T1, DNA topoisomerase 1 (Homo sapiens); assay: as §2, with “10” for “40”; how it was run: as §3
[4] = molecular target: T1, DNA topoisomerase 1 (Homo sapiens); assay: as §2, with “20” for “40”; how it was run: as §3
[5] = molecular target: T1, DNA topoisomerase 1 (Homo sapiens); assay: as §2, with “60” for “40”; how it was run: as §3
[6] = molecular target: T1, DNA topoisomerase 1 (Homo sapiens); assay: as §2, with “80” for “40”; how it was run: as §3
[7] = molecular target: T1, DNA topoisomerase 1 (Homo sapiens); assay: as §2, with “80” for “40”, “15 secs” for “3 mins”; how it was run: as §3
[8] = system: SK-OV-3; assay: Antiproliferative activity against human SKOV3 cells after 48 hrs by CCK-8 assay; format: functional, cell-based; conditions: SK-OV-3, 48 h; how it was run: as §1
[9] = system: HEK293; assay: Antiproliferative activity against human HEK293 cells after 48 hrs by CCK-8 assay; conditions: HEK293, 48 h
[10] = molecular target: T1, DNA topoisomerase 1 (Homo sapiens); assay: as §2, with “80” for “40”, “1 min” for “3 mins”; how it was run: as §3
[11] = system: MRC5; assay: Antiproliferative activity against human MRC5 cells after 48 hrs by CCK-8 assay; format: cell-based; conditions: MRC5, 48 h; how it was run: as §1

Row | SMILES | IC50 [1] [µM] | inhibition [2] [%] | inhibition [3] [%] | inhibition [4] [%] | inhibition [5] [%] | inhibition [6] [%] | inhibition [7] [%] | IC50 [8] [µM] | inhibition [10] [%] | IC50 [9] [µM] | IC50 [11] [µM]
1 | c1ccc([C@H]2C[C@@H](c3ccccc3)Nc3c2cccc3P(c2ccccc2)c2ccccc2)cc1 | 0.6 | 0 | 0 | 0 | 0 | 85 | 85 | > 50 | 85 | > 50 | > 50
2 | O=P(c1ccccc1)(c1ccccc1)c1cccc2c1N[C@H](c1ccccn1)C[C@@H]2c1ccccc1 | 3.8 | 24 | 19 | 19 | 34 | 76 | 92 | 19.1 | 85 | 14.8 | > 50
3 | S=P(c1ccccc1)(c1ccccc1)c1cccc2c1N[C@H](c1ccc3ccccc3c1)C[C@@H]2c1ccccc1 | 0.27 | 19 | 15 | 16 | 28 | 76 | 76 | > 50 | 76 | > 50 | > 50

Further compounds by falling IC50 [1], results first:

Row | IC50 [1] [µM] | inhibition [2] [%] | inhibition [3] [%] | inhibition [4] [%] | inhibition [5] [%] | inhibition [6] [%] | inhibition [7] [%] | IC50 [8] [µM] | inhibition [10] [%] | SMILES | IC50 [9] [µM] | IC50 [11] [µM]
4 | 0.16 | 0 | 0 | 0 | 0 | 76 | 81 | > 50 | 81 | S=P(c1ccccc1)(c1ccccc1)c1cccc2c1N[C@H](c1ccccc1)C[C@@H]2c1ccccc1 | > 50 | > 50
5 | 0.03 | 17 | 17 | 17 | 19 | 75 | 85 | > 50 | 84 | Fc1ccc([C@H]2C[C@@H](c3ccc(F)cc3)Nc3c2cccc3P(=S)(c2ccccc2)c2ccccc2)cc1 | > 50 | > 50
